Three compounds from ChEMBL document CHEMBL4014314, “Rational Design of Bisubstrate-Type Analogues as Inhibitors of DNA Methyltransferases in Cancer Cells” (J Med Chem, 2017) can be followed below.

Active and inactive are the calls of the source. The calls are words filed in the database; no cut-off is given here.

The species entered for data set [1] is Homo sapiens. In words: Inhibition of DNMT in human KG1 cells assessed as luciferase gene driven CMV promoter demethylation by measuring fold increase in luciferase reactivation at 5 uM after 24 hrs by luciferase reporter gene assay relative to control. Type of data set: cell-based. The essentials:
(§1)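 Leukemia KG-1 cells carrying a stable luciferase gene under a partially methylated CMV promoter, treated in 96-well plates for 24 h. Luciferase signal read by luminescence (Britelite); reactivation fold expressed as ratio to non-treated cells. Mean of three experiments with standard error.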

The target in data set [2] is T1, DNA (cytosine-5)-methyltransferase 3A (Homo sapiens, UniProt Q9Y6K1). The data set is described as follows: Inhibition of human DNMT3A catalytic domain using AdoMet assessed as reduction of methylation in 5'-biotin/3' 6-carboxyfluorescein labeled DNA duplex at CpG site at 32 uM after 1 hr by fluorescence assay relative to control.
T1 sequence (Q9Y6K1 whole entry, looked up, the tested form may be a part): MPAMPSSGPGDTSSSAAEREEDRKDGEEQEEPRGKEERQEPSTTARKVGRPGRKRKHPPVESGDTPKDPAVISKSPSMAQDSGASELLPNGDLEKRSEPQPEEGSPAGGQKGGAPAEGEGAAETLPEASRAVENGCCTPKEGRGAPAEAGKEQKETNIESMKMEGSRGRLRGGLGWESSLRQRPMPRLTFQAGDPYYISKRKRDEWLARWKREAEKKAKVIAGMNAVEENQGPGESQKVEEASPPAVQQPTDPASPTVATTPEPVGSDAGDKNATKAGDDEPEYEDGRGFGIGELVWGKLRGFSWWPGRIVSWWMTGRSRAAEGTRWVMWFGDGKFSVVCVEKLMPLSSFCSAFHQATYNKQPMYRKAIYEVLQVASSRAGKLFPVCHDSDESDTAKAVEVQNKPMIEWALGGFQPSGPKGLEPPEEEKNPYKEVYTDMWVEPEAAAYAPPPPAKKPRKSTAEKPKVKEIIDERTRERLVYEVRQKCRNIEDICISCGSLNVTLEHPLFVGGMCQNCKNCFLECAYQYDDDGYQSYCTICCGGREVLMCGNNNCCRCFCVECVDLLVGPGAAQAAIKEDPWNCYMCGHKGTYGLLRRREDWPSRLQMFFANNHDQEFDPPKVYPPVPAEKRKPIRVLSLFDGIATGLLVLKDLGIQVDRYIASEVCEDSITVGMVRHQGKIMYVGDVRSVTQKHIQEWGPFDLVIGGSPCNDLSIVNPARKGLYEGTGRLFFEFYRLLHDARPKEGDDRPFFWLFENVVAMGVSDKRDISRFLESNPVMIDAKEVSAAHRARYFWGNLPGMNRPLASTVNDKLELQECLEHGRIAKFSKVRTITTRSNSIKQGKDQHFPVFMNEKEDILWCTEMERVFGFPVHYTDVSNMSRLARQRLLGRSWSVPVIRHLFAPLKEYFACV
In data set [3] the target is T1, DNA (cytosine-5)-methyltransferase 3A. The data set is described as follows: Inhibition of human DNMT3A catalytic domain using AdoMet assessed as reduction of methylation in 5'-biotin/3' 6-carboxyfluorescein labeled DNA duplex at CpG site at 10 uM after 1 hr by fluorescence assay relative to control.
The target in data set [4] is T2, DNA (cytosine-5)-methyltransferase 1 (Homo sapiens, UniProt P26358). In words: Inhibition of full length His-tagged human DNMT1 using SAM/[methyl-3H]SAM assessed as reduction of methylation in biotinylated hemimethylated DNA duplex at 100 uM after 1 hr by scintillation counting method relative to control.
T2 sequence (P26358 whole entry): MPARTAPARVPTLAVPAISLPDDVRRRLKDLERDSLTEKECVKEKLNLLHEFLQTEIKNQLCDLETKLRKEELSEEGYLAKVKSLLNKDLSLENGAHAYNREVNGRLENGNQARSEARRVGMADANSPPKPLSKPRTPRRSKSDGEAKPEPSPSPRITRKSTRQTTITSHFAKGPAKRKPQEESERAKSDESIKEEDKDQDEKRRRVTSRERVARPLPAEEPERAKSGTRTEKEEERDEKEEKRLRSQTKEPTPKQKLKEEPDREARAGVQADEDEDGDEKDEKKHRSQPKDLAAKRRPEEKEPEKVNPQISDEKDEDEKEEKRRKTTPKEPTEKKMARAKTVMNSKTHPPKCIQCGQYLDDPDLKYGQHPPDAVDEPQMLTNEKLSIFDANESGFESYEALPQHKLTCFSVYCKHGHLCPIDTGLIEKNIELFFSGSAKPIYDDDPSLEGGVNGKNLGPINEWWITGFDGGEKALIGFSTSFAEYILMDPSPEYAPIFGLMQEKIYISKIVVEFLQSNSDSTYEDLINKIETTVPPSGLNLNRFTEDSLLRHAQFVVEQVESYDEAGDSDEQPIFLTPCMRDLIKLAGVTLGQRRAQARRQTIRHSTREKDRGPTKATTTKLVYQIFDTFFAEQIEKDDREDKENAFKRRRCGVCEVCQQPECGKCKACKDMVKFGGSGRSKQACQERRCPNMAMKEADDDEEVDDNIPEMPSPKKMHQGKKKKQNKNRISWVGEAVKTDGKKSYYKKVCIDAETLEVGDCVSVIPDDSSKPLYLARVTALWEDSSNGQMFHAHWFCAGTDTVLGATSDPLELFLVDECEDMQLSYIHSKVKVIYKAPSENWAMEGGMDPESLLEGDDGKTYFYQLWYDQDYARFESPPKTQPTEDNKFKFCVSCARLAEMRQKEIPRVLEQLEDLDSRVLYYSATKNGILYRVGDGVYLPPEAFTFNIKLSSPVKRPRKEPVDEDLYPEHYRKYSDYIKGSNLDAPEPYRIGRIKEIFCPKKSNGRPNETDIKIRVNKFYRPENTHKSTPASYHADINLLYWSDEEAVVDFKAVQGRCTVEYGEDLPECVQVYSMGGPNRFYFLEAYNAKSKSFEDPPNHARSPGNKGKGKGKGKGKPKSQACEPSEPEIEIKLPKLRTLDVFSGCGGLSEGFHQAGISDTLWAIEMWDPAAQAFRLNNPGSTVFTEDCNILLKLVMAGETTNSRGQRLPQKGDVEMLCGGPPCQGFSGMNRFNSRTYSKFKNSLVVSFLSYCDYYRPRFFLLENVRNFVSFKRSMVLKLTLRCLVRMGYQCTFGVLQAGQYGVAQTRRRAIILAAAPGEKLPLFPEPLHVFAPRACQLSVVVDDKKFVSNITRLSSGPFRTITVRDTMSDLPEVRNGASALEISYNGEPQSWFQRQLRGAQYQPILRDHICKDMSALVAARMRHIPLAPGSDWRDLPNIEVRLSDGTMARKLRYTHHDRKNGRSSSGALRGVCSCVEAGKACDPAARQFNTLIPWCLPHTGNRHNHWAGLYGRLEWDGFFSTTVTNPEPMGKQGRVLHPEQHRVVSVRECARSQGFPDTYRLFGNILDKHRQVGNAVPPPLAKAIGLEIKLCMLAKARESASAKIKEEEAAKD
For data set [5], the species on record is Homo sapiens. The data set is described as follows: Inhibition of DNMT in human KG1 cells assessed as luciferase gene driven CMV promoter demethylation by measuring fold increase in luciferase reactivation at 1 uM after 24 hrs by luciferase reporter gene assay relative to control. It is filed as cell-based. An outline of the steps: as §1
(In general: Reporter assays use an easily measured gene product as a stand-in for the process of interest.)

For data set [6], the target named is T2, DNA (cytosine-5)-methyltransferase 1. In words: Inhibition of full length His-tagged human DNMT1 using SAM/[methyl-3H]SAM assessed as reduction of methylation in biotinylated hemimethylated DNA duplex after 1 hr by scintillation counting method. An outline of the steps: (§2)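 Human full-length DNMT1 and catalytic DNMT3A tested for methylation of a DNA duplex; the paper gives assay details elsewhere. EC50 from a sigmoid dose-response fit with variable Hill slope; reported as median with SE from at least two independent experiments for DNMT1 and three for DNMT3A; DNMT3A curves run in technical duplicates.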

Data set [7] shares this target. In words: Inhibition of full length His-tagged human DNMT1 using SAM/[methyl-3H]SAM assessed as reduction of methylation in biotinylated hemimethylated DNA duplex at 32 uM after 1 hr by scintillation counting method relative to control.
Data set [8] has as its target T1, DNA (cytosine-5)-methyltransferase 3A. The data set is described as follows: Inhibition of human DNMT3A catalytic domain using AdoMet assessed as reduction of methylation in 5'-biotin/3' 6-carboxyfluorescein labeled DNA duplex at CpG site after 1 hr by fluorescence assay. An outline of the steps: as §2
Data set [9] is described as follows: Solubility of the compound in RPMI-1640 medium. Type of data set: physicochemical.
Data set [10] is filed under the species Homo sapiens. The data set is described as follows: Inhibition of DNMT in human HCT116 cells assessed as demethylation of CDKN2A promoter at 100 nM after 7 days by COBRA analysis relative to control. It is filed as cell-based. The essentials:
(§3)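 HCT116 colon cancer cells in MEM with HEPES, L-glutamine and 10% FCS, 37 °C, 5% CO2; seeded 1 × 10^5/mL, treated for 3 or 7 days at 100 nM. Bisulfite-converted DNA amplified at the CDKN2A promoter, then digested with BsiEI at 60 °C for 90 min (COBRA); bands quantified on 2% agarose gel. Methylation given as ratio to untreated cells; at least two independent experiments, standard errors.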

Data set [11] is filed under the species Homo sapiens. In words: Inhibition of DNMT in human HCT116 cells assessed as demethylation of CDKN2A promoter at 100 nM after 3 days by COBRA analysis relative to control. Type of data set: cell-based. The essentials: as §3
Data set [12] is filed under the species Homo sapiens. The data set is described as follows: Inhibition of DNMT in human KG1 cells assessed as CpG site demethylation at CMV promoter at 1 uM after 24 hrs by NOMe-Seq method relative to control. It is filed as cell-based. An outline of the steps:
(§4)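 CMV-luc KG-1 acute myeloid leukemia cells in RPMI-1640 with 10% FCS, seeded 2 × 10^5/mL and treated for 24 h at 1 or 5 μM. NOMe-Seq: bisulfite conversion, CMV promoter PCR (40 cycles), cloning and sequencing. CpG methylation and GpC accessibility expressed as ratio of percentage methylated cytosines in treated versus untreated sample.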

For data set [13], the species on record is Homo sapiens. The data set is described as follows: Inhibition of DNMT in human KG1 cells assessed as increase in DNA accessibility by opening the chromatin at 1 uM after 24 hrs by NOMe-Seq method relative to control. Type of data set: cell-based. On the set-up: scale not given: the % may be the effect or the level left. The essentials: as §4
For data set [14], the species on record is Homo sapiens. The data set is described as follows: Inhibition of DNMT in human KG1 cells assessed as nucleosome occupancy at CMV promoter by measuring increase in luciferase signal at 5 uM after 24 hrs by NOMe-Seq method relative to control. Type of data set: cell-based.
A short description of data set [15]: Binding affinity to 117 bp pBS DNA at 0.01 to 10 uM after 15 mins using 3'-end labeled using alpha-[32P]-dATP by DNase I footprinting assay.
The nature of data set [16]: Binding affinity to 5'-TATATACGTACGGTGTTTTCACCGTACGTATATA-3' CpG site hairpin duplex DNA (unknown origin) assessed as change in melting temperature at 10 uM.
The species entered for data set [17] is Homo sapiens. The data set is described as follows: Inhibition of DNMT in human KG1 cells assessed as increase in DNA accessibility by opening the chromatin at 5 uM after 24 hrs by NOMe-Seq method relative to control. It is filed as cell-based. Also noted: scale not given: the % may be the effect or the level left. An outline of the steps:
as §4

For data set [18], the species on record is Homo sapiens. The data set is described as follows: Inhibition of DNMT in human KG1 cells assessed as CpG site demethylation at CMV promoter at 5 uM after 24 hrs by NOMe-Seq method relative to control. It is filed as cell-based. The essentials: as §4
Another data set has as its system KG-1. The data set is described as follows: Toxicity in human KG1 cells assessed as effect on cell viability at 5 uM after 24 hrs by ATPLite assay. As to conditions: kg-1, 24 h. Type of data set: cell-based.
Data set [19] in a line: Binding affinity to 5'-TATATACGTACTGTGTTTTCACAGTACGTATATA-3' CpG site hairpin duplex DNA (unknown origin) assessed as change in melting temperature at 10 uM.
Data set [20] in a line: Binding affinity to 265 bp pBS DNA at 0.01 to 10 uM after 15 mins using 3'-end labeled using alpha-[32P]-dATP by DNase I footprinting assay.

Usually inhibition stands for how much of the control response was suppressed. For orientation: EC50 means the concentration needed to bring the measured effect to its halfway point. For the compound `c1ccc2c(NCCNc3ncnc4cc(OCC5CCN(CCNc6ccnc7ccccc67)CC5)ccc34)cccc2c1`, the fold change (FC) in the data set listed under Homo sapiens [1] and in the data set listed under Homo sapiens [5] was 4 each time. Also, the inhibition in [2] came to 90%; in data set [3] it was 91%; in data set [4] it was 94%; in [7], 86%. For the same compound, the half-maximal effective concentration (EC50) in data set [6] amounted to 20 µM; in data set [8], 0.3 µM. The solubility entry in [9] is “Soluble”.
Take `Nc1ncn([C@H]2C[C@H](O)[C@@H](CO)O2)c(=O)n1`: the inhibition in the data set filed under Homo sapiens [10] was determined as 80%; in the data set filed under Homo sapiens [11] it was 60%; in the data set filed under Homo sapiens [12], 50%. In the data set filed under Homo sapiens [13], the Activity worked out at 120%.
Take `c1ccc(CCCNc2ncnc3cc(OCC4CCN(CCNc5ccnc6ccccc56)CC4)ccc23)cc1`: the fold change (FC) is 4 in the data set listed under Homo sapiens [1], 4.7 in the data set listed under Homo sapiens [14] and 4 in the data set filed under Homo sapiens [5]. In addition, the inhibition was 98% in data set [2]; 42% in the data set filed under Homo sapiens [10]; 81% in data set [3]; 91% in data set [4]; 32% in the data set filed under Homo sapiens [11]; 33% in the data set filed under Homo sapiens [18]. Moreover, in data set [7], the inhibition was 25%. Besides, the outcome in data set [15], in [16], in data set [19] and in data set [20] was inactive. Also, the Activity in the data set filed under Homo sapiens [17] was 77%; with KG-1, “Non-Toxic”. Besides, the concentration for a half-maximal effect (EC50) was 46 µM in data set [6] and 4.4 µM in data set [8].
